Test results: ChEMBL document CHEMBL5058577, “EUbOPEN Chemogenomics Library 2 (Multiplex)” (2022)

Tested on: HEK-293T
Test: Multiplex assay against HEK293T
Format: toxicity, cell-based
Settings: human
In short: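 Imaging took place on a CQ1 microscope at 37°C and 5% CO2 once compound had been added to live cells stained at seeding with Hoechst33342, BioTracker Green Microtubule Cytoskeleton Dye, MitoTracker Red and Annexin V Alexa Fluor 680. CellPathfinder machine-learning gating classed cells as Hoechst high-intensity objects or normal cells, classed normal cells as having healthy, pyknosed or fragmented nuclei, and classed pyknosed cells as mitotic or apoptotic. Tubulin, mitochondrial-mass and membrane-permeability phenotypes are per cents of the healthy-nucleus cells.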

[1] = 12 h, 1 µM, compound concentration 1 uM, replicate 1
[2] = 12 h, 1 µM, compound concentration 1 uM, replicate 2
[3] = 12 h, 10 µM, compound concentration 10 uM, replicate 1
[4] = 12 h, 10 µM, compound concentration 10 uM, replicate 2
[5] = 24 h, 1 µM, compound concentration 1 uM, replicate 1
[6] = 24 h, 1 µM, compound concentration 1 uM, replicate 2
[7] = 24 h, 10 µM, compound concentration 10 uM, replicate 1
[8] = 24 h, 10 µM, compound concentration 10 uM, replicate 2
[9] = 48 h, 1 µM, compound concentration 1 uM, replicate 1
[10] = 48 h, 1 µM, compound concentration 1 uM, replicate 2
[11] = 48 h, 10 µM, compound concentration 10 uM, replicate 1
[12] = 48 h, 10 µM, compound concentration 10 uM, replicate 2

O=C(CCCc1ccccc1)Nc1nc2ccccc2c(=O)s1
Population Apoptotic (%) [1]: 30% | Population Fragmented Nuclei (%) [1]: 4% | Population Healthy Nuclei (%) [1]: 83% | Population Hoechst High Intensity Objects (%) [1]: 6% | Population Membrane Permeable-Phenotype (%) [1]: 0% | Population Mitochondria Different-Phenotype (%) [1]: 37% | Population Mitotic Cells (%) [1]: 70% | Population Normal (%) [1]: 93% | Population Pyknosed Nuclei (%) [1]: 11% | Population Tubulin-Different-Phenotype (%) [1]: 32% | Total Cell Count [1]: 372 | Population Apoptotic (%) [2]: 43% | Population Fragmented Nuclei (%) [2]: 7% | Population Healthy Nuclei (%) [2]: 74% | Population Hoechst High Intensity Objects (%) [2]: 13% | Population Mitochondria Different-Phenotype (%) [2]: 63% | Population Mitotic Cells (%) [2]: 56% | Population Normal (%) [2]: 86% | Population Pyknosed Nuclei (%) [2]: 17% | Population Tubulin-Different-Phenotype (%) [2]: 36% | Total Cell Count [2]: 267 | Population Apoptotic (%) [3]: 30% | Population Fragmented Nuclei (%) [3]: 10% | Population Healthy Nuclei (%) [3]: 80% | Population Hoechst High Intensity Objects (%) [3]: 9% | Population Membrane Permeable-Phenotype (%) [3]: 0% | Population Mitochondria Different-Phenotype (%) [3]: 47% | Population Mitotic Cells (%) [3]: 69% | Population Normal (%) [3]: 90% | Population Pyknosed Nuclei (%) [3]: 9% | Population Tubulin-Different-Phenotype (%) [3]: 27% | Total Cell Count [3]: 555 | Population Apoptotic (%) [4]: 44% | Population Fragmented Nuclei (%) [4]: 7% | Population Healthy Nuclei (%) [4]: 74% | Population Hoechst High Intensity Objects (%) [4]: 27% | Population Mitochondria Different-Phenotype (%) [4]: 68% | Population Mitotic Cells (%) [4]: 55% | Population Normal (%) [4]: 72% | Population Pyknosed Nuclei (%) [4]: 17% | Population Tubulin-Different-Phenotype (%) [4]: 26% | Total Cell Count [4]: 371 | Population Apoptotic (%) [5]: 20% | Population Fragmented Nuclei (%) [5]: 8% | Population Healthy Nuclei (%) [5]: 81% | Population Hoechst High Intensity Objects (%) [5]: 5% | Population Membrane Permeable-Phenotype (%) [5]: 1% | Population Mitochondria Different-Phenotype (%) [5]: 21% | Population Mitotic Cells (%) [5]: 79% | Population Normal (%) [5]: 94% | Population Pyknosed Nuclei (%) [5]: 10% | Population Tubulin-Different-Phenotype (%) [5]: 15% | Total Cell Count [5]: 538 | Population Apoptotic (%) [6]: 45% | Population Fragmented Nuclei (%) [6]: 9% | Population Healthy Nuclei (%) [6]: 78% | Population Hoechst High Intensity Objects (%) [6]: 8% | Population Membrane Permeable-Phenotype (%) [6]: 0% | Population Mitochondria Different-Phenotype (%) [6]: 38% | Population Mitotic Cells (%) [6]: 54% | Population Normal (%) [6]: 91% | Population Pyknosed Nuclei (%) [6]: 12% | Population Tubulin-Different-Phenotype (%) [6]: 13% | Total Cell Count [6]: 370 | Population Apoptotic (%) [7]: 33% | Population Fragmented Nuclei (%) [7]: 10% | Population Healthy Nuclei (%) [7]: 80% | Population Hoechst High Intensity Objects (%) [7]: 6% | Population Membrane Permeable-Phenotype (%) [7]: 0% | Population Mitochondria Different-Phenotype (%) [7]: 38% | Population Mitotic Cells (%) [7]: 66% | Population Normal (%) [7]: 93% | Population Pyknosed Nuclei (%) [7]: 9% | Population Tubulin-Different-Phenotype (%) [7]: 29% | Total Cell Count [7]: 661 | Population Apoptotic (%) [8]: 52% | Population Fragmented Nuclei (%) [8]: 8% | Population Hoechst High Intensity Objects (%) [8]: 24% | Population Mitochondria Different-Phenotype (%) [8]: 47% | Population Mitotic Cells (%) [8]: 47% | Population Normal (%) [8]: 75% | Population Pyknosed Nuclei (%) [8]: 11% | Population Tubulin-Different-Phenotype (%) [8]: 20% | Total Cell Count [8]: 444 | Population Apoptotic (%) [9]: 20% | Population Fragmented Nuclei (%) [9]: 11% | Population Healthy Nuclei (%) [9]: 82% | Population Hoechst High Intensity Objects (%) [9]: 2% | Population Membrane Permeable-Phenotype (%) [9]: 1% | Population Mitochondria Different-Phenotype (%) [9]: 15% | Population Mitotic Cells (%) [9]: 79% | Population Normal (%) [9]: 97% | Population Pyknosed Nuclei (%) [9]: 6% | Population Tubulin-Different-Phenotype (%) [9]: 11% | Total Cell Count [9]: 820 | Population Apoptotic (%) [10]: 38% | Population Fragmented Nuclei (%) [10]: 10% | Population Healthy Nuclei (%) [10]: 80% | Population Hoechst High Intensity Objects (%) [10]: 4% | Population Membrane Permeable-Phenotype (%) [10]: 0% | Population Mitochondria Different-Phenotype (%) [10]: 28% | Population Mitotic Cells (%) [10]: 61% | Population Normal (%) [10]: 95% | Population Pyknosed Nuclei (%) [10]: 8% | Population Tubulin-Different-Phenotype (%) [10]: 13% | Total Cell Count [10]: 534 | Population Apoptotic (%) [11]: 22% | Population Fragmented Nuclei (%) [11]: 14% | Population Healthy Nuclei (%) [11]: 79% | Population Hoechst High Intensity Objects (%) [11]: 4% | Population Membrane Permeable-Phenotype (%) [11]: 0% | Population Mitochondria Different-Phenotype (%) [11]: 21% | Population Mitotic Cells (%) [11]: 77% | Population Normal (%) [11]: 95% | Population Pyknosed Nuclei (%) [11]: 6% | Population Tubulin-Different-Phenotype (%) [11]: 16% | Total Cell Count [11]: 984 | Population Apoptotic (%) [12]: 68% | Population Fragmented Nuclei (%) [12]: 13% | Population Healthy Nuclei (%) [12]: 77% | Population Hoechst High Intensity Objects (%) [12]: 11% | Population Membrane Permeable-Phenotype (%) [12]: 1% | Population Mitochondria Different-Phenotype (%) [12]: 30% | Population Mitotic Cells (%) [12]: 31% | Population Normal (%) [12]: 88% | Population Pyknosed Nuclei (%) [12]: 9% | Total Cell Count [12]: 567
